Screening data (PubChem BioAssay)
EBI2 block – blocks human EBI2 receptor beta-arrestin signaling; P32249; EBI2 beta-arrestin recruitment, luminescence, 7a,25-OHC stimulated; inhibition, % at 5 µM; hit rate 0.81% among 360,000; in the data active = inhibition above about 38%;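 also: enzyme fragment complementation signal reports receptor beta-arrestin coupling in cells; 0% = agonist plus DMSO wells and 100% = wells without agonist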
APJ ag – APJ receptor agonism; CHO-K1 APJ PathHunter beta-arrestin, luminescence; 0% DMSO wells, 100% apelin; activation, % at 20 µM; hit rate 0.11% among 330,000;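 active = activation more than six SD over the plate average, tested at 20 µM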;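 also: 0% = DMSO alone and 100% = apelin-13 at 10 nM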
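system = engineered CHO-K1 APJ arrestin reporter cells | input = 1000 cells per well | timing = overnight seeding, 90 min compound at 25 °C, 1 h detection | measured by = enzyme-fragment complementation luminescence | read-out = beta-arrestin recruitment to APJ as agonist activity, luminescent signal | control set = negative DMSO alone, positive Apelin-13 at 10 nM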
H9c2 TAG inh – inhibitors of triacylglycerol accumulation. H9c2 cells, Nile Red lipid (TAG) fluorescence; cells loaded with 200 µM oleic acid. inhibition, % at 12.5 µM. hit rate 0.66% among 230,000;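 active = pattern-corrected inhibition of lipid staining of at least 50% with the nuclear-stain viability signal not falling by more than 50%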;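 also: 0% = DMSO wells and 100% = triacsin C control wells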
CXCR6 inh – CXCR6 (human) receptor inhibition. O00574. CHO-K1 PathHunter CXCR6 beta-arrestin, luminescence. inhibition, % at 20 µM. hit rate 0.36% among 360,000. AID 602244; in the data active = inhibition above about 34%, passing the limit was not always enough;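 also: antagonist mode with CXCL16 agonist at 10 nM final; 0% = 10 nM CXCL16 with DMSO and 100% = unstimulated wells without agonist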
Target sequence (O00574 whole entry, looked up): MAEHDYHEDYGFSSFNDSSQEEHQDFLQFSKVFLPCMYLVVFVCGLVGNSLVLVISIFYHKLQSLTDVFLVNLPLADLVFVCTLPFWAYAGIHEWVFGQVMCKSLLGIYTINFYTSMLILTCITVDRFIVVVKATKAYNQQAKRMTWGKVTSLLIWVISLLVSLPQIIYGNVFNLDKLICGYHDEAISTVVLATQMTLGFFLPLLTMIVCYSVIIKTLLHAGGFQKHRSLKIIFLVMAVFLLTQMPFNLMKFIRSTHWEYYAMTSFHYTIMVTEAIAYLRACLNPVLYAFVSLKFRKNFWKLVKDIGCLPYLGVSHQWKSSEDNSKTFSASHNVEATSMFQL
APJ antagonist – blocks the human apelin receptor APJ; P35414; CHO-K1 APJ beta-arrestin complementation, luminescence; inhibition, % at 20 µM; hit rate 0.32% among 330,000; AID 2521;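 active = inhibition above about 40% at 20 µM, limit read from the data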;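 also: cells challenged with 10 nM apelin-13 agonist together with compound; plate controls were apelin-13 plus DMSO wells for no effect and DMSO wells lacking apelin-13 for full effect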
CCR6 antagonist – CCR6 (human) receptor antagonism. CHO-K1 CCR6 PathHunter beta-arrestin, luminescence, CCL20-stimulated. inhibition, % at 20 µM. hit rate 0.49% among 340,000. AID 493098;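 active = compounds whose inhibition of the agonist-driven luminescence signal at 20 µM reaches about 50%, limit read from the data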;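 also: cells stimulated with CCL20 at 14 nM final; plate controls were DMSO with CCL20 for no effect and DMSO without agonist for full effect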
TAG conf – confirmation of triacylglycerol accumulation inhibitors. AID 651629. inhibition, % at 12.5 µM. hit rate 71% among 990. shares compounds with H9c2 TAG inh. H9c2 lipid accumulation, Nile Red fluorescence; cells loaded with 200 µM oleic acid;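 active = mean inhibition across replicates of 40% or more; inactive = mean inhibition below 40%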;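 also: plate controls were DMSO only wells for no effect and Triacsin C treated wells for full effect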
* hit, by the source's call; / = no result given; ! = not confirmed by another sample. The list is not random: actives were taken first. Their share in the collection is about 1.9%.

SMILES	EBI2 block	APJ ag	H9c2 TAG inh	CXCR6 inh	APJ antagonist	CCR6 antagonist	TAG conf
Cc1cc(=O)oc2c3c(cc(OCC(=O)NC(Cc4ccc(Cl)cc4)C(=O)O)c12)OC(C)(C)CC3 (centres undefined)	6.4	-4.4	/	4.9	17.9	3.3	/
NC(=O)c1ccc(N=Nc2c(-c3ccccc3)[nH]n(-c3ccccc3)c2=O)cc1	/	-6.8	/	/	37.2	/	/
COc1cc(CCCN2CCNC[C@@H]2c2ccccc2)cc(OC)c1OC	-18.0	0.1	85.5*	-4.9	-2.2	8.7	6.4
C=CCN1C(=O)/C(=C2/Sc3ccccc3N2CC)SC1=S	-7.9	-2.8	1.0	-12.2	15.3	-0.2	/
O=C(Nc1ccccc1)c1ccc(NCC2CCCO2)c(S(=O)(=O)N2CCOCC2)c1 (centres undefined)	2.9	0.2	65.6*	-7.6	-16.6	-3.6	46.2*
COc1ccc(C(C(=O)NC(C)(C)C)N(C(=O)CCC(=O)Nc2cc(C)on2)c2ccc(C)c(C)c2)cc1 (centres undefined)	9.7	0.3	/	3.1	0.4	2.6	/
CCN1CCN(S(=O)(=O)c2ccc(Cl)c(C(=O)NCc3nc4ccccc4[nH]3)c2)CC1	1.4	-3.5	2.1	-0.1	0.6	7.1	/
COCCNC(=O)C1(C)CCN(C(=O)c2ccc(C(F)(F)F)nc2C)C1 (centres undefined)	-11.0	/	11.9	0.4	/	/	/
COC(=O)CC1C(=O)NCCN1C(=O)c1ccc(S(=O)(=O)N2CCOCC2)cc1 (centres undefined)	-1.4	0.9	61.2*	-1.7	-1.3	-6.8	7.2
COc1ccc(C#Cc2ccc3c(c2)O[C@@H](CN(C)C(=O)Nc2cccc(OC)c2)[C@H](C)CN([C@@H](C)CO)S3(=O)=O)cc1	39.2	/	77.2*	9.9	/	/	81.5*
COc1ccc(NC(=O)C2(C)Cc3c(-c4cccc(C(N)=O)c4)ccnc3O2)cn1 (centres undefined)	-8.2	/	50.4*	-0.6	/	/	55.4*
Cc1ccc(NC(=S)NNC(=S)Nc2ccc(C)cc2)cc1	27.6	/	-19.4	12.7	/	33.6	/
CCOC(=O)C1CCCCN1C(=O)c1cc2ccc(OC)cc2c2cc(OC)c(OC)cc12 (centres undefined)	-2.0	/	54.4*	-6.3	/	14.7	24.8
Cc1ccc(Cl)cc1NC(=S)N/N=C/c1cccc2ccccc12	-6.5	-3.4	68.6*	6.6	-14.1	9.8	85.2*
Cc1cc(NC(=O)c2sccc2C)n(-c2nc3ccccc3[nH]2)n1	25.1	-0.3	63.7*	26.7	8.0	34.0	59.0*
CCOc1ccc(/C=C2/SC(=S)N(C(C(=O)O)c3ccccc3)C2=O)cc1OCC (centres undefined)	-7.0	/	6.8	25.0	/	29.9	/
O=C(CSc1nnc(-c2ccc(Cl)cc2)o1)N1CCOCC1	-8.4	-3.4	/	-4.8	-2.1	4.4	/
COCCn1cnc2c(c1=O)c1nc3ccccc3nc1n2/N=C/c1ccc(OC)c(OC)c1	-19.6	0.9	67.9*	5.3	8.7	5.4	88.0*
CN(CC(=O)NCCc1ccc(Cl)cc1)S(=O)(=O)c1cccs1	9.4	-0.1	/	-2.4	-3.8	-4.0	/
COc1ccc(N=C2C(=Nc3ccc(OC)cc3)N(c3ccc(OC)cc3)C(=S)N2C(=O)c2ccc(OC)cc2)cc1	16.6	-5.2	54.2*	3.3	25.7	25.0	99.1*
CCN(CC)C(=O)[C@H]1C[C@H](CC(=O)NCCCn2ccnc2)C(=O)N2CCc3c([nH]c4cc(CCC(=O)N(C)C)ccc34)[C@]12C	2.5	/	53.4*	-3.7	/	21.3	-10.3
CN1CCN(C(=O)/C=C/c2c(F)cccc2Cl)CC1	-6.0	-3.1	-16.6	0.3	13.1	-10.5	/
CN(C(=O)c1cc(COc2ccc(F)c(F)c2)on1)C1CCOC1 (centres undefined)	-7.9	5.4	/	-11.2	-9.3	-4.6	/
O=C(OCC(=O)N1CCCCCC1)c1cccc(Cl)c1	-2.8	-2.2	3.8	-2.7	-1.7	8.0	/
